From ChEMBL document CHEMBL5653631, “A Potent and Selective ULK1 Inhibitor Suppresses Autophagy and Sensitizes Cancer Cells to Nutrient Stress” (iScience, 2018)
Each block holds one compound with its values, some of them ahead of it.

Assays:
[1] = molecular target: T1, NUAK family SNF1-like kinase 2 (Homo sapiens) (UniProt Q9H093); experiment: Inhibition of human recombinant NuaK2 at 500 nM related to control ULK1
T1 sequence (whole entry): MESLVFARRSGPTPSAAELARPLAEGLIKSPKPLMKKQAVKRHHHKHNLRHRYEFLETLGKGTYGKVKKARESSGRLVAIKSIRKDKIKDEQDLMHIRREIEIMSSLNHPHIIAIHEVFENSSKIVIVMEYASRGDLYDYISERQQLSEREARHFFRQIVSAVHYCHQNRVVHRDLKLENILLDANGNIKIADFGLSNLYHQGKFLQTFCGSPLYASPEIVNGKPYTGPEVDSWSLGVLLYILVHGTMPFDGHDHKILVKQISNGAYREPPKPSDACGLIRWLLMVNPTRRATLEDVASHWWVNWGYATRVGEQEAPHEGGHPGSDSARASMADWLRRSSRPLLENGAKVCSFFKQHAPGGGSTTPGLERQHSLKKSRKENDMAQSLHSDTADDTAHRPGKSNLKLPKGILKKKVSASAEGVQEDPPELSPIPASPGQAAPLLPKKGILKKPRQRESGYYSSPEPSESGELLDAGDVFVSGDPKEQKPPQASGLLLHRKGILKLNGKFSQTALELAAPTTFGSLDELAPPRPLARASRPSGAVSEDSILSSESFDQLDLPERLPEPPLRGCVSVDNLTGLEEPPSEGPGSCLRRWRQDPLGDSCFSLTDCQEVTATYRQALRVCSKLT

[2] = molecular target: Vascular endothelial growth factor receptor 2 (Homo sapiens) (UniProt P35968); experiment: Inhibition of human recombinant KDR at 500 nM in presence of ATP by radiometric assay relative to control
[3] = molecular target: Cyclin-dependent kinase 1 (Homo sapiens) (UniProt P06493); experiment: Inhibition of human recombinant CDC2 at 500 nM related to control ULK1
[4] = molecular target: Mitogen-activated protein kinase kinase kinase 9 (Homo sapiens) (UniProt P80192); experiment: Inhibition of human recombinant MLK1 at 40 nM related to control ULK1
[5] = molecular target: T2, Aurora kinase A (Homo sapiens) (UniProt O14965); experiment: Inhibition of human recombinant AurA at 40 nM related to control ULK1
T2 sequence (whole entry): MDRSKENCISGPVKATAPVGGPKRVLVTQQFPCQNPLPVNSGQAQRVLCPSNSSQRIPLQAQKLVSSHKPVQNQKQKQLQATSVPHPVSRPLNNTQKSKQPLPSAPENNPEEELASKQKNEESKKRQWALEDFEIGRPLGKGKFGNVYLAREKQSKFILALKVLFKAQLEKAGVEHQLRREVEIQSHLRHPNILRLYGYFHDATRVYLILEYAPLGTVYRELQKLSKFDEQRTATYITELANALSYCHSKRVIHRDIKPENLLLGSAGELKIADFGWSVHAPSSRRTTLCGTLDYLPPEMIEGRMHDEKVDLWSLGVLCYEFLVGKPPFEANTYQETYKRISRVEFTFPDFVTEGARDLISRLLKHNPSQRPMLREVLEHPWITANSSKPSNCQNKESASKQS
How it was run: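 Radiometric activity assays in a panel of 327 human recombinant kinases, each run in duplicate at one inhibitor concentration. Activity remaining is expressed as percent of vehicle control, and percent inhibition is calculated as 100% minus percent activity remaining.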

[6] = molecular target: Receptor tyrosine-protein kinase erbB-4 (Homo sapiens) (UniProt Q15303); experiment: Inhibition of human recombinant ErbB4 at 40 nM related to control ULK1
[7] = molecular target: Glycogen synthase kinase-3 beta (Homo sapiens) (UniProt P49841); experiment: Inhibition of human recombinant GSK3B at 40 nM in presence of ATP by radiometric assay relative to control
[8] = molecular target: MAP kinase-activated protein kinase 2 (Homo sapiens) (UniProt P49137); experiment: Inhibition of human recombinant MAPKAPK2 at 40 nM related to control ULK1
[9] = molecular target: Serine/threonine-protein kinase NIM1 (Homo sapiens) (UniProt Q8IY84); experiment: Inhibition of human recombinant NIM1 at 15 nM in presence of ATP by radiometric assay relative to control
[10] = molecular target: Cyclin-dependent kinase 12 (Homo sapiens) (UniProt Q9NYV4); experiment: Inhibition of human recombinant CRK7 at 15 nM related to control ULK1
[11] = molecular target: Ribosomal protein S6 kinase alpha-1 (Homo sapiens) (UniProt Q15418); experiment: Inhibition of human recombinant RSK1 at 15 nM related to control ULK1
[12] = molecular target: T3, Mitogen-activated protein kinase kinase kinase 3 (Homo sapiens) (UniProt Q99759); experiment: Inhibition of human recombinant MAP3K3 at 15 nM related to control ULK1
T3 sequence (whole entry): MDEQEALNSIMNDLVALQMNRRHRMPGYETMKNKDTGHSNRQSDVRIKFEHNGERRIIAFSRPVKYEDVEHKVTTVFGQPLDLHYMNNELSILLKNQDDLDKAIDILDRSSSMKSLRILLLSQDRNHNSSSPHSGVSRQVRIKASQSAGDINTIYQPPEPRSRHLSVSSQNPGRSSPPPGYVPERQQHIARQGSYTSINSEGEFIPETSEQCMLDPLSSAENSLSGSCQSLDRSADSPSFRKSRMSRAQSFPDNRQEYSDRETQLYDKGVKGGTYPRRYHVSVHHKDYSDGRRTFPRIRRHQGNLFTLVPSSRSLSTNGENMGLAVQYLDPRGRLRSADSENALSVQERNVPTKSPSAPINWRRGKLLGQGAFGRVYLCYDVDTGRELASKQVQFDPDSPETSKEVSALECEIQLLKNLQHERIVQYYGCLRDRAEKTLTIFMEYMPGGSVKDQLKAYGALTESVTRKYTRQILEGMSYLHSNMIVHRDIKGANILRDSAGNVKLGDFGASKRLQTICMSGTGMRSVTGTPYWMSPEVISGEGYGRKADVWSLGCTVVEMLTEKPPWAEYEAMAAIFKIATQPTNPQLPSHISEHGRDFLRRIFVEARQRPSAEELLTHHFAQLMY

[13] = molecular target: Serine/threonine-protein kinase/endoribonuclease IRE1 (Homo sapiens) (UniProt O75460); experiment: Inhibition of human recombinant IRE1 at 15 nM in presence of ATP by radiometric assay relative to control
Chain of Serine/threonine-protein kinase/endoribonuclease IRE1 (Homo sapiens) (O75460 19-977 limits assumed): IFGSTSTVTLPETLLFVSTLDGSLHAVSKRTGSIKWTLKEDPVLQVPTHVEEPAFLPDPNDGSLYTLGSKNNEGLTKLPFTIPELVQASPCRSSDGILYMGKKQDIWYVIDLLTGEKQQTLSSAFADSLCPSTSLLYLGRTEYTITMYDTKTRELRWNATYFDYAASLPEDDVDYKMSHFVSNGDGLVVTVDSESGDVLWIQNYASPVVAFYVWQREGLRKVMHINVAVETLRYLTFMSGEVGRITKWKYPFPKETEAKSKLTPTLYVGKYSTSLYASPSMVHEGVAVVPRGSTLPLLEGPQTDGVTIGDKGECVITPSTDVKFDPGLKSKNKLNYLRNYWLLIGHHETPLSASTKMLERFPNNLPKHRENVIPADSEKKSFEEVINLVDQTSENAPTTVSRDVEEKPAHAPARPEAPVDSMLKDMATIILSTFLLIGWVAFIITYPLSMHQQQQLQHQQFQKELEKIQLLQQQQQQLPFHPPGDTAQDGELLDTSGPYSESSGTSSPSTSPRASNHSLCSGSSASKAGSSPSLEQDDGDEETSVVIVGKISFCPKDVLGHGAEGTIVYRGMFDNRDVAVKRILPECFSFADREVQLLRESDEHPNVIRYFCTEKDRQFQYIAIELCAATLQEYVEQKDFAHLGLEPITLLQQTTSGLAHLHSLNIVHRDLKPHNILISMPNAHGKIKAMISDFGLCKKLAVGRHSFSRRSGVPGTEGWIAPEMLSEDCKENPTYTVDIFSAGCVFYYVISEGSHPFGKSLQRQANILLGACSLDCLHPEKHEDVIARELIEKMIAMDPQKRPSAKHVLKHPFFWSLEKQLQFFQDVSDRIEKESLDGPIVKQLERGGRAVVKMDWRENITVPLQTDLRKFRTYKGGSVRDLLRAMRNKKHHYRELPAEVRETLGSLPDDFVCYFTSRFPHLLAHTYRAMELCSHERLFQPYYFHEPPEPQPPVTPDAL

Chain of Vascular endothelial growth factor receptor 2 (Homo sapiens) (P35968 whole entry): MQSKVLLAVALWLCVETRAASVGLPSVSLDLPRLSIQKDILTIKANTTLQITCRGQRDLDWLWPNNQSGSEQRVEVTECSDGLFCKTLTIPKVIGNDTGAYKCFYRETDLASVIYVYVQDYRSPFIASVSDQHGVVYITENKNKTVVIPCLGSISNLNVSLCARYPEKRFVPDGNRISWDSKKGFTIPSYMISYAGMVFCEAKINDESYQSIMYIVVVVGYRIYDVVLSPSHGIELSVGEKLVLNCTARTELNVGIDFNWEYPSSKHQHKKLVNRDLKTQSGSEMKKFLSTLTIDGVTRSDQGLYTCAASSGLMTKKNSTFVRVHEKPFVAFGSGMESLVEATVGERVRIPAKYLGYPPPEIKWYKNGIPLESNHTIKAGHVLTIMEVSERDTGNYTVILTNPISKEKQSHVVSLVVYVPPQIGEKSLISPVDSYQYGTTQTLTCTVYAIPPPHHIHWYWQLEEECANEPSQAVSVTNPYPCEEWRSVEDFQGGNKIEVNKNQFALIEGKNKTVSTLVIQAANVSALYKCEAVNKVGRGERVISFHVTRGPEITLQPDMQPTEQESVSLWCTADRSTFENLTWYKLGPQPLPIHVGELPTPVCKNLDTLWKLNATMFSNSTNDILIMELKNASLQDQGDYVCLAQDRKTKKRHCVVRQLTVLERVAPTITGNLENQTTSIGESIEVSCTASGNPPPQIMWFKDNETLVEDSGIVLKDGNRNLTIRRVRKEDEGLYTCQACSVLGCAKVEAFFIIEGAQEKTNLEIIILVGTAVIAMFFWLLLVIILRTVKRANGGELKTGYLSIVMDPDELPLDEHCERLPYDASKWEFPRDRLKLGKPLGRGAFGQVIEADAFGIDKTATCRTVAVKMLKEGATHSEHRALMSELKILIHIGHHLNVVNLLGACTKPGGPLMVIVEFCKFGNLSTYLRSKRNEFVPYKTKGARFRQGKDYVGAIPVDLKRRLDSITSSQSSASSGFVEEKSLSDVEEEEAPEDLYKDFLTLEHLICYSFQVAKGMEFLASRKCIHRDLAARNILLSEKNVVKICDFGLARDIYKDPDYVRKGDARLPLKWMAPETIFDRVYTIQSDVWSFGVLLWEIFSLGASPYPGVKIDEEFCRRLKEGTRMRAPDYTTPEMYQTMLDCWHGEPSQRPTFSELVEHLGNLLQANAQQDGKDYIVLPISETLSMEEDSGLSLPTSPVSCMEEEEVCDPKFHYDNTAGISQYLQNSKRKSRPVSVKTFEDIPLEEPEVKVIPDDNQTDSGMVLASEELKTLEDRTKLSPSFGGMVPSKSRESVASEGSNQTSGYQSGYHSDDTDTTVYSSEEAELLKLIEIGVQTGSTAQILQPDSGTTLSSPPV
Chain of Ribosomal protein S6 kinase alpha-1 (Homo sapiens) (Q15418 whole entry): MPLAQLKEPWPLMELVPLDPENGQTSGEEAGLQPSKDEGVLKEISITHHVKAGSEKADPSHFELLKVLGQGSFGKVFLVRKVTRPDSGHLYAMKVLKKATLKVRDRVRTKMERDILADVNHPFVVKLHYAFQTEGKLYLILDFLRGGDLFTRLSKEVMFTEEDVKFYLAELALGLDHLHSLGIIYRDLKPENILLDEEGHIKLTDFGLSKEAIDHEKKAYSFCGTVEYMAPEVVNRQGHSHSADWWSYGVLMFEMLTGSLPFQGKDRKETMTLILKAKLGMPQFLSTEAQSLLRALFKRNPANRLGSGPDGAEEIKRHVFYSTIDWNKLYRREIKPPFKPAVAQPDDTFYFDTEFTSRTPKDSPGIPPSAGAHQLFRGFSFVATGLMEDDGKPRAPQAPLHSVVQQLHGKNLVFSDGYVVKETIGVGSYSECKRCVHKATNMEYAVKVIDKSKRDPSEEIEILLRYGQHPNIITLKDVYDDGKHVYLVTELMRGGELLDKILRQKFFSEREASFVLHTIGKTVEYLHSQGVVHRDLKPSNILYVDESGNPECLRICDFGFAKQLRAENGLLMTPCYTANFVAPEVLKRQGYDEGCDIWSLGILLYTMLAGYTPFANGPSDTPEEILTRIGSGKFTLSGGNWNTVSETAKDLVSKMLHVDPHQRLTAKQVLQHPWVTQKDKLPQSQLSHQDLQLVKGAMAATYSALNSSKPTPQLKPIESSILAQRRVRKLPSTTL
Chain of Cyclin-dependent kinase 12 (Homo sapiens) (Q9NYV4 whole entry, looked up): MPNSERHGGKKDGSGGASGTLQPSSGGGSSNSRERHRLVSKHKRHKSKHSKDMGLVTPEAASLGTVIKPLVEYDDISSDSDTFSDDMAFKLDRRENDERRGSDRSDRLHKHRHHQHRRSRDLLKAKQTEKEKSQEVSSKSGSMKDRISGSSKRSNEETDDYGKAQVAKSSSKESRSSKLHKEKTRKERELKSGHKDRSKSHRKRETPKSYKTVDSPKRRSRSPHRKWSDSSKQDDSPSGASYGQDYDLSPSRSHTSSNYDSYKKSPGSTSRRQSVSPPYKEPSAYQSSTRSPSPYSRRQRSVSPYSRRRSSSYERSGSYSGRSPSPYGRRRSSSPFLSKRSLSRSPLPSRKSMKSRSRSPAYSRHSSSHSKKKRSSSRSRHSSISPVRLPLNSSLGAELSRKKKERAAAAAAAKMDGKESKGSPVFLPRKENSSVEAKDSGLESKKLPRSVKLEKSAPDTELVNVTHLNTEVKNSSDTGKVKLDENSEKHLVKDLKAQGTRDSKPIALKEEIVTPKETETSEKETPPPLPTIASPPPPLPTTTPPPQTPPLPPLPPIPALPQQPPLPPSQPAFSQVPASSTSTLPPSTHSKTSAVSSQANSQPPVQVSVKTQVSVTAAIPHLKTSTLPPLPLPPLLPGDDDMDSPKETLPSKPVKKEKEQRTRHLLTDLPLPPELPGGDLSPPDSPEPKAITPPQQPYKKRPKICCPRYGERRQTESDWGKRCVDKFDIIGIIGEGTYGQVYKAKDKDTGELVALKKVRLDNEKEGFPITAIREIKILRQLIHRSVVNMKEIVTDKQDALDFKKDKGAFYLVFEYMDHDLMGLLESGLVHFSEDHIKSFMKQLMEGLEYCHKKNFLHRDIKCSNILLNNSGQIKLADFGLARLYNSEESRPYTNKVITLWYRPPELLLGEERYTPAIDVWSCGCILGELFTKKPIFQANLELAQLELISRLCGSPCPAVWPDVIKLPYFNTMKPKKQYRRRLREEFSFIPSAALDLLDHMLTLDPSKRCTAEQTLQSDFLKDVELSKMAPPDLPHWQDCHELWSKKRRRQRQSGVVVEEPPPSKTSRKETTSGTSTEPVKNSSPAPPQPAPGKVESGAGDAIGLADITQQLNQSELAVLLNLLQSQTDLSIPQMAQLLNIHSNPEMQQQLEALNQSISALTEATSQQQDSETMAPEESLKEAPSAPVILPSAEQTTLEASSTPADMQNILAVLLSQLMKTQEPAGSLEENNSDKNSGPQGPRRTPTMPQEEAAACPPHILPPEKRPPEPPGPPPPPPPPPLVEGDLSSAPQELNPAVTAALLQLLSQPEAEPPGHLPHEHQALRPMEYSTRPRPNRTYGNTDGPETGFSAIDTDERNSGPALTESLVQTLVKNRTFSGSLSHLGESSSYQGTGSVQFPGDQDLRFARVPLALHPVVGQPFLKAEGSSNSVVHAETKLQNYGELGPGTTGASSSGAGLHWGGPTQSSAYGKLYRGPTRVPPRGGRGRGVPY
Chain of Cyclin-dependent kinase 1 (Homo sapiens) (P06493 whole entry, looked up): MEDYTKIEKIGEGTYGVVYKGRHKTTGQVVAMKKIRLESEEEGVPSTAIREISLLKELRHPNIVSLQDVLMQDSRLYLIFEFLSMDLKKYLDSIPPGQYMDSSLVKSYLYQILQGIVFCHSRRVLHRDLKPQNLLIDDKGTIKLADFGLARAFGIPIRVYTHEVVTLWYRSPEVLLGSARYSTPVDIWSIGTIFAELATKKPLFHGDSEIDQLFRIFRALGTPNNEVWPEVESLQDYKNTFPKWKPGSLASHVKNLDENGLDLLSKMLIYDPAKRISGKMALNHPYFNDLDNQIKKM

fold change (FC) [1]: 0.86
inhibition [2]: 0%
fold change (FC) [3]: 0.41
SMILES: CNC(=O)c1ccccc1Oc1nc(Nc2cc(OC)c(OC)c(OC)c2)ncc1Br

fold change (FC) [4]: 0.1
fold change (FC) [5]: 0.3
fold change (FC) [6]: 0
inhibition [7]: 0%
fold change (FC) [8]: 0
SMILES: O=C(N[C@@H](C1CC1)C(F)(F)F)c1cc(-c2cnn3cc(-c4ccc(F)cc4)cnc23)cs1

inhibition [9]: 6%
fold change (FC) [10]: 0.05
fold change (FC) [11]: 0.26
fold change (FC) [12]: 0.03
inhibition [13]: 0%
SMILES: CC(C)[C@H](NC(=O)c1cc(-c2cnn3cc(-c4ccc(OCCN5CCCCC5)cc4)cnc23)cs1)C(F)(F)F
